For 13 compounds, IC50 results are on record in ChEMBL document CHEMBL1145248, “Design, new synthesis, and calcilytic activity of substituted 3H-pyrimidin-4-ones” (Bioorg Med Chem Lett, 2005).

One may read the IC50 as the point on the concentration scale where inhibition reaches its midpoint.

Each structure is given as a SMILES string.

The target of this experiment is T1, Extracellular calcium-sensing receptor (Homo sapiens, UniProt P41180).
T1 sequence (P41180 whole entry): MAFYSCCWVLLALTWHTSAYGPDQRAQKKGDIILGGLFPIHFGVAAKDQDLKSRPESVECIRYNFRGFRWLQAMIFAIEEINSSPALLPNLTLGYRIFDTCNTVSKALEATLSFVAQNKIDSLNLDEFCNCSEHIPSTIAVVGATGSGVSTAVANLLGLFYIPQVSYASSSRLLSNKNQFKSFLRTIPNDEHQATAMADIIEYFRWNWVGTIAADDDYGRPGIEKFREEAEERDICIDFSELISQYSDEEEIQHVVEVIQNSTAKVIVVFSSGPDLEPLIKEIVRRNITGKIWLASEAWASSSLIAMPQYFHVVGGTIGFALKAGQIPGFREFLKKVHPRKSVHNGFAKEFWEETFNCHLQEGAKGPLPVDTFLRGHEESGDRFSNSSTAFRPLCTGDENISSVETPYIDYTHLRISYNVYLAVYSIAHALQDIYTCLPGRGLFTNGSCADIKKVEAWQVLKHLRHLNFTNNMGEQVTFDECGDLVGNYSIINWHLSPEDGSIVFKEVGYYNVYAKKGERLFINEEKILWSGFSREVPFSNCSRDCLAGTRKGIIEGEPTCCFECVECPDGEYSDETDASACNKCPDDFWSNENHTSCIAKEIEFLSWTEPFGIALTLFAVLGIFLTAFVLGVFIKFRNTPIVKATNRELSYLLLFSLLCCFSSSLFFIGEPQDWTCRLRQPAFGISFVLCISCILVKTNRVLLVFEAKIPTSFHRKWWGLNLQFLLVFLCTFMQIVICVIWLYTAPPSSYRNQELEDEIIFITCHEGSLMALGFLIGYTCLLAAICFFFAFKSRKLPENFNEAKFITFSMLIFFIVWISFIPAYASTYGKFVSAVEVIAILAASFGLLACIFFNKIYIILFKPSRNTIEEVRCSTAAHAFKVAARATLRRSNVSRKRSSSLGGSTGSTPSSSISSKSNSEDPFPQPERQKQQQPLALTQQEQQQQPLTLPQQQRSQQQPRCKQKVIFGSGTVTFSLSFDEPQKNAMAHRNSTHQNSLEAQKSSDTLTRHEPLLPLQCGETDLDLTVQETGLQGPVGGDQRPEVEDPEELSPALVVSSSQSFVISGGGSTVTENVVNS
As to the kind of experiment: Inhibitory concentration was evaluated for in vitro calcilytic activity against human calcium receptor. The procedure, abridged: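 HEK 293 4.0-7 cells stably expressing human CaR, loaded with fluo-3. Intracellular Ca2+ rise triggered by raising extracellular Ca2+ from 1.0 to 1.3 mM. Peak fluorescence normalized to the response without compound. Eight concentrations tested in duplicate, top concentration 30 µM. IC50 normalized to an internal reference standard run in parallel in each assay.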
Turning to `Cc1nc(-c2ccccc2O)n(CCc2cccc(F)c2)c(=O)c1C(C)C`, the IC50 came to 95 nM. The value for `Cc1cc(=O)n(CCc2ccccc2F)c(-c2ccccc2O)n1` was 1600 nM; that for `O=c1c2c(nc(-c3ccccc3O)n1CCc1ccccc1)CCCC2` was 140 nM. As to `Cc1c(C(F)(F)F)nc(-c2ccccc2O)n(CCc2ccccc2)c1=O`, the concentration for half-maximal inhibition (IC50) was 800 nM. The value for `O=c1c2c(nc(-c3ccccc3O)n1CCc1ccccc1)CCC2` was 200 nM; that for `CCc1c(C)nc(-c2ccccc2O)n(CCc2ccccc2F)c1=O` was 97 nM; that for `Cc1nc(-c2ccccc2O)n(CCc2ccccc2)c(=O)c1C` was 200 nM. The figure for `Cc1nc(-c2ccccc2O)n(CCc2cccc(F)c2)c(=O)c1C` is 170 nM; for `O=c1c2c(nc(-c3ccccc3O)n1CCc1cccc(F)c1)CCC2` it is 200 nM; for `CCc1c(C)nc(-c2ccccc2O)n(CCc2ccccc2)c1=O` it is 100 nM. Consider `CCCc1c(C)nc(-c2ccccc2O)n(CCc2cccc(F)c2)c1=O`, for which the concentration for half-maximal inhibition (IC50) worked out at 140 nM.

On to `Cc1cc(=O)n(CCc2ccccc2)c(-c2ccccc2O)n1`, for which the IC50 came to 1900 nM.

For the compound `Cc1cc(=O)n(CCc2cccc(F)c2)c(-c2ccccc2O)n1`, the half-maximal inhibitory concentration (IC50) turned out to be 1100 nM.
